# Assay outcomes deposited in PubChem BioAssay by several laboratories.
# Compounds with a hit are over-represented: about 6.4% of the library has one in this group of screens.
# HUVEC inhibit: blocks proliferation of human endothelial cells | HUVEC proliferation, CellTiter-Glo luminescence, 72 h; stronger effect = lower value | 86,000 compounds, 1.1% hits | viability, % at 10 µM (by protocol) | AID 648;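 active = viability at or below 30%; inactive = viability above 30%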
# Jurkat tox 60K: cytotoxic compounds reducing Jurkat cell viability; Jurkat E6.1 viability, ATP luminescence, 48 h; inhibition, % at 4 µM; 56,000 compounds, 1.2% hits;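 active = inhibition above the mean inhibition of all tested compounds plus 3 SD, cut at about 28% in these data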
# Ecoli tolC: E. coli tolC mutant growth inhibition. E. coli BW25113 tolC mutant growth, OD615. growth inhibition, % at 10 µM (by protocol). 65,000 compounds, 2.2% hits;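 active = growth inhibition at or above a cutoff equal to the mean over every tested compound plus 3 SD, cut at about 60% in these data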;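 note: growth measured after 20 h incubation at 37 °C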
#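 Doses: one dose of 10 µM final / Material: E. coli BW25113 ΔtolC::kan, tolC deletion mutant strain / Buffer or medium: LB with kanamycin 50 µg/mL / Evaluation: percent growth inhibition / Detection: optical density read at 615 nm / Incubation: 37 °C, 20 h exposure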
# Ecoli WT expand: E. coli BW25113 growth inhibition, expanded screen; OD600 absorbance; growth inhibition, % at 100 µM; 98,000 compounds, 0.15% hits; AID 710;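 active = growth inhibition above about 50% at one test dose, limit read from the data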;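 note: growth measured after 20 h incubation at 37 °C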
# H69AR growth 86K: growth inhibitors of human H69AR lung tumor cells | H69AR lung tumor viability, ATP luminescence, 72 h; stronger effect = lower value | viability, % at 10 µM | 85,000 compounds, 6% hits;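 active = viability at or below 40%; inactive = viability above 40%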;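 note: multidrug resistant small cell line overexpressing MRP-1 efflux transporter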
# Lung fibro prol: blocks proliferation of human lung fibroblasts. viability, % at 10 µM. AID 719. 85,000 compounds, 1.1% hits. LL 47 human lung fibroblast viability, ATP luminescence; stronger effect = lower value;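 active = viability at or below 50% in the single dose screen; inactive = viability above 50%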;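 note: compound exposure lasted 72 h before the ATP readout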
#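 Test system: LL 47 human lung fibroblasts; Quantity: 1,150 cells/well; Buffer or medium: IMEM plus 15% FBS; Dosing: tenfold compound dosing solution, DMSO at 0.1%; Timing: overnight cell rest, 72 h compound treatment at 37 °C; Detection: ATP-based CellTiter-Glo luminescent readout; Read-out basis: viability percentage against median untreated-cell control; Controls: cell-only wells, no compound.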
# Hits are given with their value; . = inactive; / = not tested or not shown.
SMILES,HUVEC inhibit,Jurkat tox 60K,Ecoli tolC,Ecoli WT expand,H69AR growth 86K,Lung fibro prol
COc1ccc2nc(NCCCNC(=O)c3cc(OC)c(OC)c(OC)c3)c(C#N)cc2c1,.,.,.,.,.,.
COc1ccccc1N1CCN(Cc2ccc(O)c3ncccc23)CC1,/,/,/,.,/,/
Cc1ccccc1S(=O)(=O)Cc1ccc(C(=O)O)o1,.,/,/,.,.,.
CS(=O)(=O)N(CCc1ccccc1)CC(=O)NCc1ccco1,.,.,.,.,.,.
O=c1c2ccccc2nc(-c2ccc(Cl)cc2)n1C1CCS(=O)(=O)C1 (stereo not drawn),.,/,/,/,.,.
Cc1cc(=O)[nH]c(SCC(=O)Nc2ccc(Br)cc2)c1C#N,.,/,/,.,31,.
CC(C)(C)c1ccc(OCC(=O)NCc2ccco2)c(Br)c1,.,.,100,.,.,.
CCC(=O)N1CCN(c2ccc(NC(=O)c3cc4ccccc4o3)cc2Cl)CC1,2.9,.,.,.,10,42
CCOC(=O)Nc1ccc2c(c1)N(C(=O)OC)c1ccccc1CC2,/,66,.,.,/,/
COc1ccc(-c2cn3c(C)c(C(=O)N4CCc5ccccc5C4)sc3n2)cc1,.,.,.,/,22,.
CCN1CCN(CCCOc2ccc(-c3ccccc3)cc2)CC1,.,.,.,.,19,.
c1ccc(COc2ccc(-c3csnn3)cc2)cc1,/,/,/,.,/,/
CC1CN(S(=O)(=O)c2ccc(NC(=O)c3cc(-c4ccccc4O)n[nH]3)cc2)CC(C)O1 (stereo not drawn),.,54,.,.,12,.
CCOC(=O)c1c(C2COc3ccccc3O2)csc1NC(=O)c1ccco1 (stereo not drawn),.,.,.,.,31,.
O=C(COC(=O)C1(c2ccccc2)CC1)N1CCN(c2ccc(F)cc2)CC1,.,.,.,.,.,.
COc1ccc(NC(=O)/C(=C\c2ccc(OS(=O)(=O)c3ccc(C)cc3)cc2)NC(=O)c2ccccc2)cc1,.,/,/,.,.,.
O=C(Nc1nc2ccc(S(=O)(=O)N3CCCC3)cc2s1)C1CCCCC1,.,93,.,.,23,47
CSc1nsc(SCC(=O)Nc2cccc(C(C)=O)c2)n1,.,.,.,.,.,.
CCOc1cccc(C(=O)Nc2cccc(-c3nnc(-c4ccc(C)cc4)o3)c2)c1,17.1,.,.,.,/,37.4
NS(=O)(=O)c1ccc(CCNc2ncnc3sccc23)cc1,.,85,.,.,.,.
CN(C)c1cccc(C(=O)Nc2cccc(F)c2)c1,.,.,.,.,.,.
CCC(=O)N1c2ccccc2NC2=C(C(=O)CC(c3ccco3)C2)C1c1ccco1 (stereo not drawn),.,/,.,.,.,.
Cc1cccc(S(=O)(=O)C(C#N)c2nc3ccccc3nc2N2CC(C)OC(C)C2)c1 (stereo not drawn),.,.,62,.,.,.
COCc1cc(C)nc2sc3c(=O)oc(C)nc3c12,.,.,66,.,.,.
O=C(Nc1ccc2nn(-c3ccccc3)nc2c1)c1ccc(Br)o1,.,.,.,.,30,.
SMILES,HUVEC inhibit,Jurkat tox 60K,Ecoli tolC,Ecoli WT expand,H69AR growth 86K,Lung fibro prol
COC(=O)c1ccc(C(=O)Nc2ccc(N)cc2N)cc1,.,.,.,.,1.9,.
N#C/C(=C/c1ccc(N2CCCCC2)o1)c1cccc(F)c1,.,/,/,.,.,.
c1csc(-c2nc3c4ccccc4c4ccccc4c3[nH]2)c1,.,/,/,/,29.6,.
Cc1ccc(S(=O)(=O)[N-]c2nc3ccccc3nc2-n2cc[n+](CCC(C)C)c2)cc1,.,/,/,.,.,.
CCOC(=O)Cc1csc(NC(=O)c2ccc(S(=O)(=O)N3CCCCC3)cc2)n1,/,.,62,.,/,/
CCN(CC(=O)Nc1ccc2c(c1)OCCO2)c1nc(-c2cccnc2)nc2ccccc12,.,.,.,.,.,.
CCC1(C)Cc2c(sc3nnn(Cc4ccccc4Cl)c(=O)c23)CO1 (stereo not drawn),/,/,/,.,/,/
CSc1nc(N2CCOCC2)c2c3c(sc2n1)CCCC3,.,.,96,.,.,.
Cc1ccc(-n2c(SCC(=O)Nc3nccs3)nc3c(c2=O)SCC3)cc1,.,/,.,.,.,27
CCCn1nc(NC(=O)c2cccs2)c2cc3cc(OC)ccc3nc21,/,.,.,.,/,/
Nc1c(C(=O)NC2CC2)c2nc3ccccc3nc2n1-c1ccc2c(c1)OCO2,.,.,.,.,.,.
CCn1c(SCC(=O)Nc2cc3oc4ccccc4c3cc2OC)nnc1-c1cccs1,.,.,.,.,2.3,.
Cc1ccc(OCCn2c(=O)cnc3ccccc32)cc1,.,.,.,/,19,.
COCc1[nH]nc2c1C(c1ccc(OC)c(OC)c1)C(C#N)=C(N)O2 (stereo not drawn),.,.,.,.,.,.
CNc1sc(C(=O)c2ccccc2F)c(N)c1-c1nc2ccccc2s1,.,/,/,.,.,.
Cc1ccc(-n2ncc3c(=O)n(CC(=O)NCc4ccco4)cnc32)cc1,.,.,.,.,.,.
Cc1cc(C)c(S(=O)(=O)n2cnc3ccccc32)c(C)c1,.,/,/,.,.,.
CCCOc1ccc(C(=O)N2CCN(c3ccc(NC(=O)CC)cc3Cl)CC2)cc1,.,.,63,.,.,.
CC1CCc2nc(NC(=O)CSc3nc4ccccc4o3)sc2C1 (stereo not drawn),.,.,.,.,31,.
CCOC(=O)CCC(=O)N1CCNC(=O)C1,.,/,/,.,.,.
Cc1ccc(S(=O)(=O)N[C@H](C(=O)N2CCC(C(=O)N3CCC[C@H]3C(=O)O)CC2)C(C)C)cc1,.,.,.,.,.,.
O=C(Nc1sc2c(c1C(=O)NC1CCCCC1)CCC2)c1ccco1,.,.,.,.,.,.
Cc1cc(NC(=O)CCC(=O)N(CC(=O)NC2CCCC2)c2cccc(C)c2C)no1,.,/,/,/,.,.
CCOC(=O)c1ccc(Nc2nc(-c3cccnc3)nc3ccccc23)cc1,/,/,/,.,/,/
Cc1ccc(S(=O)(=O)CCC(=O)c2ccc(O)cc2O)cc1,.,.,.,50,1.0,.
SMILES,HUVEC inhibit,Jurkat tox 60K,Ecoli tolC,Ecoli WT expand,H69AR growth 86K,Lung fibro prol
N#C/C(=C/c1ccc(N2CCCCCC2)o1)c1ccc(Cl)cc1,.,/,/,.,.,48
Nc1nc2ccc(S(=O)(=O)N3CCCCC3)cc2s1,.,/,/,.,0.7,47
c1ccc(-c2nc(-c3cccs3)[nH]c2-c2ccccc2)cc1,/,/,/,.,/,/
Cc1ccc2nc(NC(=O)c3cccs3)sc2c1,.,/,.,.,.,.
Cc1cc(O)c2c(-c3ccccc3)cc(=O)oc2c1,.,.,.,.,39,.
COc1c(OC(C)=O)ccc(/C=C/c2ccc3ccccc3n2)c1[N+](=O)[O-],/,/,/,.,/,/
CCOC(=O)c1ccc(Nc2ncnc3ccc(C)cc23)cc1,.,/,/,.,.,.
CCCC1=C(C(=O)OCC)C(c2cc(Cl)cc(OC)c2OCC(=O)OCC)NC(=O)N1 (stereo not drawn),.,.,83,.,.,.
CC(C)Sc1nc(C(F)(F)F)cc(=O)n1-c1ccccc1,/,/,/,.,/,/
